This is an account of results in ChEMBL document CHEMBL1150402, “Carbon-11 labeled indolylpropylamine analog as a new potential PET agent for imaging of the serotonin transporter” (Bioorg Med Chem, 2008).

The target of experiment [1] is Sodium-dependent noradrenaline transporter (Homo sapiens, UniProt P23975). Briefly: Displacement of [3H]nisoxetine from human NET expressed in HEK293 cells. The experiment is classed as cell-based. The procedure, abridged: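 Stably transfected HEK293 membrane preparation (50-80 ug protein/tube) in 50 mM Tris-HCl pH 7.4, 120 mM NaCl, 5 mM KCl. 0.5 nM radioligand with 6-12 test concentrations, 21 °C for 60 min. Nonspecific: 100 uM protriptyline. GF/B filtration, scintillation counting. Triplicates per experiment; IC50 by nonlinear fitting, converted to Ki.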
Sequence of Sodium-dependent noradrenaline transporter (P23975 whole entry): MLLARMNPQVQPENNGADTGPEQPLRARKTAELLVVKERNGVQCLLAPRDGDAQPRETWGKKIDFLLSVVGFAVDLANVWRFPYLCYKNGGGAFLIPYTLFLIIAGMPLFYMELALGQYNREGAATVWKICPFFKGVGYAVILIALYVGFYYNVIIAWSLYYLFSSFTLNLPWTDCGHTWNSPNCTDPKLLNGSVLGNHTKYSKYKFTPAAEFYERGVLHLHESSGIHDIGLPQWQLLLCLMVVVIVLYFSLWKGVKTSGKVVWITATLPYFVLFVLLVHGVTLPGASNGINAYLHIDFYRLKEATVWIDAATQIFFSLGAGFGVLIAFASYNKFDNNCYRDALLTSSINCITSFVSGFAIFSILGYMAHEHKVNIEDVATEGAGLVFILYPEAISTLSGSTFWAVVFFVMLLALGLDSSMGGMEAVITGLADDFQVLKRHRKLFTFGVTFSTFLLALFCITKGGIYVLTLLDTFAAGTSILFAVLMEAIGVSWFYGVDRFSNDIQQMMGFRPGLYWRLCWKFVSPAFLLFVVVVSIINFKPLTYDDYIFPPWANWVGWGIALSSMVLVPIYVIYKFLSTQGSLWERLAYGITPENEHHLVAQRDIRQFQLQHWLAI

The target in experiment [2] is T1, Sodium-dependent serotonin transporter (Homo sapiens, UniProt P31645). Nature of the experiment: biochemical. The experiment is classed as cell-based, HEK293.
T1 sequence (P31645 whole entry): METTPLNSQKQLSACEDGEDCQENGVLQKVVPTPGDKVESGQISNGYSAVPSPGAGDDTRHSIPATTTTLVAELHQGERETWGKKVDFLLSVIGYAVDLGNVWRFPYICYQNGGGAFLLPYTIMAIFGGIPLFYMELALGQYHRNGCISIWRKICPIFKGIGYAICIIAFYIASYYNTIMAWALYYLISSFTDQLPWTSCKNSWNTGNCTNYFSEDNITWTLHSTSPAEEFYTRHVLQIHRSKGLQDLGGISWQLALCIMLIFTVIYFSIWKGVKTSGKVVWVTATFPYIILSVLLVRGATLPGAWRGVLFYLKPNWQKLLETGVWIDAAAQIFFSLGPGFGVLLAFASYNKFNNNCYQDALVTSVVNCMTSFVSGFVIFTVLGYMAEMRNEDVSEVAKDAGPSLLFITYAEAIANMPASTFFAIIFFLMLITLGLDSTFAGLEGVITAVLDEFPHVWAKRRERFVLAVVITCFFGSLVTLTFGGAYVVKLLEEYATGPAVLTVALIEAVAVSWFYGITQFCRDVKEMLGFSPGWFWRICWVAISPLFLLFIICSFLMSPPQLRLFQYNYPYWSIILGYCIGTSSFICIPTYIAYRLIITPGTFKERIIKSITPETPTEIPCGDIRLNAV
The target of experiment [3] is T1, Sodium-dependent serotonin transporter. Nature of the experiment: biochemical. The experiment is classed as cell-based, HEK293. This is another data set of the same source.
The target of experiment [4] is T2, 5-hydroxytryptamine receptor 1A (Rattus norvegicus, UniProt P19327).
T2 sequence (P19327 whole entry): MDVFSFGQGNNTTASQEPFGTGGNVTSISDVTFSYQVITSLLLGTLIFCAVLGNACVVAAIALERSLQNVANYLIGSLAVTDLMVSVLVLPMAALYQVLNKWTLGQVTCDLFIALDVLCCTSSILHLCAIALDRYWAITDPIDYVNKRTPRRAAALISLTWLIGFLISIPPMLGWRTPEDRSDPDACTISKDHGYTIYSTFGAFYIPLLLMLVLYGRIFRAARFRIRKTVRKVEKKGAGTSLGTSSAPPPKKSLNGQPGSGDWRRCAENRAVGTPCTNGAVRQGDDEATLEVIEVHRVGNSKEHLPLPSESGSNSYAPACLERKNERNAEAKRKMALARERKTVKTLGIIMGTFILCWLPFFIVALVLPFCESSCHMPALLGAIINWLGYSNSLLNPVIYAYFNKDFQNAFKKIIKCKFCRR
Briefly: Displacement of [3H]8-OH-DPAT from 5HT1A receptor in rat cortical membrane. The experiment is classed as cell membranes. The procedure, abridged: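 Cortex from female SPRD rats (~200 g), homogenized and washed in 50 mM Tris-HCl pH 7.4. Membranes in 50 mM Tris-HCl pH 7.4, 4 mM CaCl2, 0.1% ascorbic acid with 0.3 nM radioligand and 6-12 test concentrations, 21 °C for 60 min. Nonspecific: 10 uM serotonin. GF/B filtration, scintillation counting.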

For experiment [5], the target named is Sodium-dependent dopamine transporter (Homo sapiens, UniProt Q01959). Briefly: Displacement of [3H]WIN-35428 from human DAT expressed in HEK293 cells. The experiment is classed as cell-based. The procedure, abridged: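 Stably transfected HEK293 membrane preparation (50-80 ug protein/tube) in 50 mM Tris-HCl pH 7.4, 100 mM NaCl. 0.5 nM radioligand with 6-12 test concentrations, on ice for 120 min. Nonspecific: 10 uM GBR12909. GF/B filtration, ice-cold Tris washes, scintillation counting. Triplicates per experiment; IC50 by iterative nonlinear fitting, converted to Ki.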
Sequence of Sodium-dependent dopamine transporter (Q01959 whole entry): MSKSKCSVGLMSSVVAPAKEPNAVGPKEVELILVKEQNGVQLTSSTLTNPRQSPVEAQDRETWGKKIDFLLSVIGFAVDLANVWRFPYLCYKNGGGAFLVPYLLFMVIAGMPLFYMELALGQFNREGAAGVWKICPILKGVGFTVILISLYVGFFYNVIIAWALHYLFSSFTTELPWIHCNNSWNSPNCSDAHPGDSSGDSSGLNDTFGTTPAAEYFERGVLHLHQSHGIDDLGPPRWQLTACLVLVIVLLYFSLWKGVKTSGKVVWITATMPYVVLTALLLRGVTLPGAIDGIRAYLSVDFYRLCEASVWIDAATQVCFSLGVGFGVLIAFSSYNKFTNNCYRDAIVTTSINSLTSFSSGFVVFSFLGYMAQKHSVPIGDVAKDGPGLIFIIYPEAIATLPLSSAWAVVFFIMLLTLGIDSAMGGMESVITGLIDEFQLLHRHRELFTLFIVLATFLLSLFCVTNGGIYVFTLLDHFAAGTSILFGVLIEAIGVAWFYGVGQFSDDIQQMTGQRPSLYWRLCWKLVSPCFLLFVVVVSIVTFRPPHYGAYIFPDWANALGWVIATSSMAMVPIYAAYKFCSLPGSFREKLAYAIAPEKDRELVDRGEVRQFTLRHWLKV

For `[11CH3]Oc1ccc2c(c1)CCN(CCCc1c[nH]c3ccc(F)cc13)C2`, the Ki in experiment [1] is 1680 nM; in experiment [2], 4.11 nM; in experiment [3], 25.3 nM; in experiment [4], 54 nM; in experiment [5] it was 2490 nM.

`[11CH3]Oc1cccc2c1CCN(CCCc1c[nH]c3ccc(Br)cc13)C2`: the Ki in experiment [1] was 6600 nM; in experiment [2] it was 1910 nM; in experiment [3], 2980 nM; in experiment [4], 1990 nM; in experiment [5], 3490 nM.

As to `[11CH3]Oc1ccc2c(c1)CCN(CCCc1c[nH]c3ccc(Br)cc13)C2`, the Ki came to 2770 nM in experiment [1]; 11.4 nM in experiment [2]; 13.3 nM in experiment [3]; 50 nM in experiment [4]; 1030 nM in experiment [5].

Regarding `[11CH3]Oc1cccc2c1CCN(CCCc1c[nH]c3ccc(I)cc13)C2`, the Ki in experiment [1] was 1810 nM; in experiment [2], 213 nM; in experiment [3], 2660 nM; in experiment [4], 1120 nM; in experiment [5], 1160 nM.

As to `[11CH3]Oc1cccc2c1CCN(CCCc1c[nH]c3ccc(F)cc13)C2`, the Ki was 2880 nM in experiment [1]; 6.46 nM in experiment [2]; 44.7 nM in experiment [3]; 164 nM in experiment [4]; 1480 nM in experiment [5].

Regarding `[11CH3]Oc1ccc2c(c1)CCN(CCCc1c[nH]c3ccc(I)cc13)C2`, the inhibitory constant (Ki) in experiment [1] was 712 nM; in experiment [2], 374 nM; in experiment [3] it was 1110 nM; in experiment [4] it was 685 nM; in experiment [5], 3650 nM.

For the compound `CNC(C)Cc1ccc2c(c1)OCO2` (configuration not stated) [MIDOMAFETAMINE], the Ki was 0.73 nM in experiment [2] and 2.03 nM in experiment [3].
